Assay results: publication PMC4084507 (Chembiochem : a European journal of chemical biology, 2014)
Like-named read-outs stand apart in the source and are kept apart here.

Tests used:
[1] = molecular target: AtsB (Mycobacterium tuberculosis, UniProt O65931); details: 10 µM probe, 7-8 min; native gel-resolved lysate
[2] = test system: Helix pomatia sulfatase; assay: fluorogenic hydrolysis assay; assay type: biochemical; details: read-out: Helix pomatia ^[b]; potassium acetate buffer pH 5.0, 37 °C
Method in brief: (§1)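 Commercial Helix pomatia sulfatase was incubated with the fluorogenic sulfate substrate in potassium acetate buffer (pH 5.0) at 37 °C. Formation of the released fluorophore was monitored over time. Substrate-only reactions without enzyme served as the background control. KM and Vmax (pmoles/sec) were derived from the kinetics, and Vmax/KM was calculated from them.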

[3] = test system: Helix pomatia sulfatase; assay: fluorogenic hydrolysis assay; assay type: biochemical; details: read-out: Helix pomatia ^[b]; potassium acetate buffer pH 5.0, 37 °C; remark: listed apart in the source
Method in brief: as §1

SMILES	in-gel fluorescence after native gel of lysate [1]	Km [2]	Km [3]
CC1(C)C2=C(Cl)C(=O)C(Cl)=CC2=Nc2ccc(OS(=O)(=O)O)cc21 [DDAO-sulfate]	AtsB can hydrolyze both RS and DDAO-sulfate, but not MFS	–	–
COc1ccc2c(c1)Oc1cc(OS(=O)(=O)O)ccc1C21OC(=O)c2ccccc21 (stereo not shown) [MFS]	–	24.8 ± 2.2 µM	–
O=c1ccc2nc3ccc(OS(=O)(=O)O)cc3oc-2c1 [RS]	AtsB can hydrolyze both RS and DDAO-sulfate, but not MFS	–	17.5 ± 0.9 µM
